Experimental findings from ChEMBL document CHEMBL2375351, “Degradation of MAC13243 and studies of the interaction of resulting thiourea compounds with the lipoprotein targeting chaperone LolA” (Bioorg Med Chem Lett, 2013) are described below.

Values after ≈ are worked out from the molar mass of the structure shown. Active and inactive are the calls of the source. No cut-off for these calls is given here.

Series [1] has as its system Pseudomonas aeruginosa. Description: Antibacterial activity against Pseudomonas aeruginosa PAO1 assessed as growth inhibition after 16 hrs. To be noted: PAO1, 16 h. The format is functional. In a few lines:
(§1)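 Broth microdilution in liquid LB with B. subtilis 168 or P. aeruginosa PAO1. Overnight cultures were diluted 1:100, grown to OD600 0.4, then diluted 1:100,000 into serially diluted compound (1–256 µg/mL). Plates were incubated 16 h at 37 °C, static, except B. subtilis, which was shaken at 250 rpm. MIC is the lowest concentration giving OD600 below 0.05.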

The test system of series [2] is Bacillus subtilis. Description: Antibacterial activity against Bacillus subtilis 168 assessed as growth inhibition after 16 hrs. The format is functional. Particulars: subsp. subtilis str. 168, 16 h. In a few lines:
as §1

For series [3], the system named is Escherichia coli. The series is described as follows: Antibacterial activity against Escherichia coli MG1655 overexpressing lolA assessed as growth inhibition after 16 hrs. In kind it is functional. To be noted: MG1655, 16 h.
In series [4] the test system is Escherichia coli. Description: Antibacterial activity against Escherichia coli EB2120 conditional lolA strain with lolA deletion and complementing copy placed at araBAD locus at 1 to 256 ug/mL after 18 hrs in presence of 0.00002 to 0.2% of arabinose. In kind it is functional, organism-based. A digest of the protocol: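 Conditional lolA strain EB2120 (chromosomal lolA deleted, complementing copy at araBAD under arabinose control), grown to OD600 ~0.4–0.5. […] Fold sensitization is the MIC under LolA depletion relative to the fully complemented 0.2% arabinose condition.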

Series [5] relates to Escherichia coli. Description: Potency index, ratio of MAC13243 MIC to compound MIC for Escherichia coli MG1655 overexpressing lolA. The format is functional.
The nature of series [6]: Binding affinity to recombinant Escherichia coli LolA by STDD NMR spectra analysis.
Series [7] relates to Escherichia coli. The series is described as follows: Potency index, ratio of MIC for Escherichia coli EB2120 conditional lolA strain with lolA deletion and complementing copy placed at araBAD locus in presence of 0.2% arabinose to MIC in presence of 0.00002% of arabinose. The format is functional.
The test system of series [8] is Escherichia coli. The series is described as follows: Potency index, ratio of MIC for Escherichia coli AG1 overexpressing lolA to MIC for lolA-deficient Escherichia coli AG1. The format is functional.
The subject of series [9] is Escherichia coli. The series is described as follows: Binding affinity to LolA in Escherichia coli EB68 assessed as change in cell shape from rod to sphere at 10 ug/mL measured every 1 hr for 4 hrs by phase contrast microscopic analysis. In a few lines: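 E. coli EB68 (MG1655) was subcultured 1:100 into LB and grown to OD600 ~0.5, then washed once in fresh medium. Cells were resuspended in LB with compound at 10 µg/mL, placed on poly-lysine-treated slides and examined by phase contrast light microscopy at 1 h intervals for rod-to-sphere shape change.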

The nature of series [10]: Binding affinity to Escherichia coli LolA.
Series [11] is described as follows: Half life of the compound in DMSO at 250 uM measured up to 48 hrs by reverse phase HPLC analysis. The format is physicochemical. A digest of the protocol: (§2)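 Compound at 250 µM final was incubated in DMSO, H2O, 50 mM acetate buffer (pH 4) or 50 mM citrate buffer (pH 11). Samples were analysed over time by reverse phase C18 HPLC using a 10 min gradient of 0.1% TFA water to acetonitrile, with detection at 270 nm. Parent peak areas were plotted against time and fit to exponential decay.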

A short description of series [12]: Half life of the compound in citrate buffer at pH 11 at 250 uM measured up to 48 hrs by reverse phase HPLC analysis. In kind it is physicochemical. In a few lines:
as §2

Series [13] in a line: Half life of the compound in water at 250 uM measured up to 48 hrs by reverse phase HPLC analysis. In kind it is physicochemical. In a few lines:
as §2

Series [14] in a line: Half life of the compound in acetate buffer at pH 4 at 250 uM measured up to 48 hrs by reverse phase HPLC analysis. The format is physicochemical. A digest of the protocol:
as §2

Consider `N=C(N)CSCc1ccc(Cl)cc1`, for which the MIC (in general, the least concentration at which growth counts as inhibited) in series [1] was 128 µg/mL (≈ 596 µM); in series [2] it was above 256 µg/mL; in [3], above 256 µg/mL.

As to `N=C(N)SCc1ccc([N+](=O)[O-])cc1`, the figures for the MIC in [1], in [2] and in series [3] were 64 µg/mL (≈ 303 µM), above 256 µg/mL and 32 µg/mL (≈ 151 µM), respectively.

For the compound `N=C(N)SCCCc1ccc(Cl)cc1`, the MIC is 128 µg/mL (≈ 560 µM) in series [1], above 256 µg/mL in series [2] and above 256 µg/mL in series [3].

For `N=C(N)Sc1ccc(Cl)cc1`, the results for the MIC in series [1], in series [2] and in series [3] were 64 µg/mL (≈ 343 µM), 4 µg/mL (≈ 21.4 µM) and above 256 µg/mL, respectively.

In the case of `N=C(N)c1ccc(Cl)cc1`, the MIC in series [1] was 64 µg/mL (≈ 414 µM); in [2], 4 µg/mL (≈ 25.9 µM); in series [3], above 256 µg/mL.

`N=C(N)NCc1ccc(Cl)cc1`: the MIC in series [1] was 128 µg/mL (≈ 697 µM); in series [2] it was above 256 µg/mL; in [3], 256 µg/mL (≈ 1390 µM).

For `COc1cc(Cc2cnc(N)nc2N)cc(OC)c1OC`, the result in series [4] was inactive.

For `N=C(N)SCc1ccc(Cl)cc1`, the Ratio in series [5] was found to be 4; in [7], 32; in series [8], 16. The MIC is 16 µg/mL (≈ 79.7 µM) in [1], above 256 µg/mL in series [2] and 2 µg/mL (≈ 9.97 µM) in series [3]. Also, the Kd – broadly, the concentration at which binding is half-saturated – in series [6] amounted to 150 µM.

With `N=C(N)SCc1ccccc1Cl`, the results for the MIC in [1], in series [2] and in series [3] were 64 µg/mL (≈ 319 µM), above 256 µg/mL and 16 µg/mL (≈ 79.7 µM), respectively.

Turning to `N=C(N)SCc1ccc(I)cc1`, the MIC is 32 µg/mL (≈ 110 µM) in series [1], above 256 µg/mL in [2] and 16 µg/mL (≈ 54.8 µM) in [3].

For `CN(C)[C@@H]1C(O)=C(C(N)=O)C(=O)[C@@]2(O)C(O)=C3C(=O)c4c(O)cccc4[C@@](C)(O)[C@H]3C[C@@H]12`, the outcome in [4] was inactive.

In the case of `N=C(N)CCc1ccc(Cl)cc1`, the MIC in [1] is 128 µg/mL (≈ 701 µM); in series [2], above 256 µg/mL; in series [3], above 256 µg/mL.

Regarding `CCn1cc(C(=O)O)c(=O)c2cc(F)c(N3CCNCC3)cc21`, the outcome in [4] was inactive.

In the case of `CC1(C)S[C@@H]2[C@H](NC(=O)[C@H](N)c3ccccc3)C(=O)N2[C@H]1C(=O)O`, the result in series [4] was inactive.

`N=C(N)SCc1ccccc1` [BENZYL CARBAMIMIDOTHIOATE]: the MIC in series [1] was 32 µg/mL (≈ 192 µM); in series [2], above 256 µg/mL; in series [3] it was 64 µg/mL (≈ 385 µM).

As to `N=C(N)SCc1ccc(Cl)c(Cl)c1`, the MIC in [1] is 16 µg/mL (≈ 68 µM); in series [2], above 256 µg/mL; in series [3], 2 µg/mL (≈ 8.51 µM). Further, in [6], the Kd came to 200 µM. The outcome in [9] was Active. For the same compound, the Ratio was 32 in series [7] and 16 in series [8].

In the case of `COc1ccc(CCN)cc1OC`, in series [3], the minimal inhibitory concentration (MIC) was above 256 µg/mL.

Take `CN[C@@H]1[C@H](O)[C@H](NC)[C@H]2O[C@@]3(O)C(=O)C[C@@H](C)O[C@H]3O[C@@H]2[C@H]1O`: the result in [4] was inactive.

In the case of `Oc1cc(Cl)ccc1Oc1ccc(Cl)cc1Cl`, the outcome in series [4] was inactive.

Take `N=C(N)SCc1ccc(Br)cc1`: the MIC in series [1] was 16 µg/mL (≈ 65.3 µM); in series [2] it was above 256 µg/mL; in series [3], 4 µg/mL (≈ 16.3 µM).

As for `N=C(N)SCc1ccc(Cl)cc1Cl`, the results for the MIC in [1], in [2] and in [3] were 32 µg/mL (≈ 136 µM), above 256 µg/mL and 1 µg/mL (≈ 4.25 µM), respectively.

Take `COc1ccc(CSC(=N)N)cc1`: the MIC in series [1] is 32 µg/mL (≈ 163 µM); in series [2], above 256 µg/mL; in [3], above 256 µg/mL.

For `N=C(N)SCc1ccc(F)cc1`, the MIC is 16 µg/mL (≈ 86.8 µM) in series [1], above 256 µg/mL in [2] and 16 µg/mL (≈ 86.8 µM) in series [3].

Take `C/N=C(\NC)SCc1ccc(Cl)c(Cl)c1`: the MIC was 256 µg/mL (≈ 973 µM) in [1], above 256 µg/mL in series [2] and 256 µg/mL (≈ 973 µM) in [3].

`COc1ccc(CCN2CN=C(SCc3ccc(Cl)cc3)NC2)cc1OC` displayed a Kd in series [10] of 8 µM. The values for the MIC in [1], in series [2] and in series [3] were 32 µg/mL (≈ 78.8 µM), 256 µg/mL (≈ 631 µM) and 8 µg/mL (≈ 19.7 µM), respectively. Also, the result in series [9] was Active. For the same compound, the Ratio in [7] came out at 32; in series [8], 16. Moreover, the half-life (usually how long it takes for the measured level to halve) at 250 µM was 257 h in [11], 59 h in [12], 13 h in series [13] and 4 h in [14].

Take `N=C(N)SCc1cccc(Cl)c1`: the MIC in series [1] was above 256 µg/mL; in series [2] it was above 256 µg/mL; in [3], 64 µg/mL (≈ 319 µM).

Regarding `N=C(N)SCCc1ccc(Cl)cc1`, the MIC is 128 µg/mL (≈ 596 µM) in series [1], above 256 µg/mL in [2] and above 256 µg/mL in series [3].

As to `N=C(N)OCc1ccc(Cl)cc1`, the MIC was 32 µg/mL (≈ 173 µM) in [1], above 256 µg/mL in series [2] and 32 µg/mL (≈ 173 µM) in series [3].

As for `CO[C@H]1/C=C/O[C@@]2(C)Oc3c(C)c(O)c4c(O)c(c(/C=N/N5CCN(C)CC5)c(O)c4c3C2=O)NC(=O)/C(C)=C\C=C\[C@H](C)[C@H](O)[C@@H](C)[C@@H](O)[C@@H](C)[C@H](OC(C)=O)[C@@H]1C`, the result in series [4] was inactive.

Regarding `C[C@@H]1O[C@@H]1P(=O)(O)O` [FOSFOMYCIN], in [7], the Ratio worked out at 16.
